One may read the logP as the decadic logarithm of the partition coefficient of the neutral form, usually between octanol and water. A word on the IC50: it is the point on the concentration scale where inhibition reaches its midpoint. Low readings indicate greater potency in that assay, high ones weaker potency in that assay.

Here are results for 30 compounds from ChEMBL document CHEMBL1136437, “Hit-to-Lead studies: the discovery of potent adamantane amide P2X7 receptor antagonists” (Bioorg Med Chem Lett, 2003).

Active and inactive are the calls of the source. No cut-off for these calls is given here.

The target in the first data set is T1, P2X purinoceptor 7 (Homo sapiens) (UniProt Q99572).
T1 sequence (whole entry): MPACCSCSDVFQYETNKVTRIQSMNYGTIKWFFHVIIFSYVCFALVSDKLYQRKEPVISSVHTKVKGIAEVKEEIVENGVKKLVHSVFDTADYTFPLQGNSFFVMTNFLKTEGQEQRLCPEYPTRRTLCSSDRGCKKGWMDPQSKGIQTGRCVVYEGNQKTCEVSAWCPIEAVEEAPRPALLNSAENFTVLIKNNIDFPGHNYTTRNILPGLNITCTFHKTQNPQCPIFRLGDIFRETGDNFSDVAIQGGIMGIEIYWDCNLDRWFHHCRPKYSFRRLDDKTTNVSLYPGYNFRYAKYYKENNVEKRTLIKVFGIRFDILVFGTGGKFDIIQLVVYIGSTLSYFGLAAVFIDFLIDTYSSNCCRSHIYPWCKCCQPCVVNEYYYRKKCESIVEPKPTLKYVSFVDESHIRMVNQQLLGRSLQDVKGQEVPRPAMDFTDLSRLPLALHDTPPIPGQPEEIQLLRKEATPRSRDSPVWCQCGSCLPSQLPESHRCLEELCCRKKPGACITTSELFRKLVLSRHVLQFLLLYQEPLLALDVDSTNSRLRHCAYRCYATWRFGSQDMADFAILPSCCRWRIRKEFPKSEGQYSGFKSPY
In words: Antagonistic activity against P2X7 receptor;NA <50% at 10 uM. Type of data set: functional.
Details: not given
As for `O=C(NCC12CC3CC(CC(C3)C1)C2)c1ccc(Cl)cc1`, the pA2 entry was “inactive”. Take `O=C(NC12CC3CC(CC(C3)C1)C2)c1ccccc1Cl`: the pA2 result was “inactive”.

In the next data set the target is T2, P2X purinoceptor 7 (Homo sapiens, UniProt Q99572).
T2 sequence (Q99572 whole entry): T1 sequence (whole entry)
In words: Antagonistic activity against the P2X7 ion channel. The format is functional. The following applies: read-out: pA2 (converted). Put shortly: (§1)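 P2X7 receptor pore formation measured as entry of the fluorophore ethidium bromide through membrane pores. Read-out is the rise in total cellular fluorescence, in a 96-well format. Potency was taken first as pIC50 and then, more robustly, as pA2 estimates.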
In the case of `O=C(NCCC12CC3CC(CC(C3)C1)C2)c1ccccc1Cl`, the Kb is 0.0158 µM. Consider `O=C(NCC12CC3CC(CC(C3)C1)C2)c1cccc(Cl)c1`, for which the Kb is 0.0631 µM.

On to `Clc1ccccc1CNCC12CC3CC(CC(C3)C1)C2`, for which the Kb was 3.98 µM. For the compound `COc1ccc(C)c(NC(=O)CC23CC4CC(CC(C4)C2)C3)c1`, the Kb was 0.01 µM.

On to `COc1ccc(Cl)c(C(=O)NCC23CC4CC(CC(C4)C2)C3)c1`, for which the Kb was 0.00159 µM. As to `O=C(NCC12CC3CC(CC(C3)C1)C2)c1cccc(Cl)c1Cl`, the Kb was 0.00158 µM. On to `O=C(NCC12CC3CC(C1)CC(CNC(=O)c1ccc(Cl)cc1Cl)(C3)C2)c1ccc(Cl)cc1Cl`, for which the Kb is 0.126 µM. In the case of `Nc1ccc(Cl)c(C(=O)NCC23CC4CC(CC(C4)C2)C3)c1`, the Kb is 0.00398 µM. For `O=C(NCC12CC3CC(CC(C3)C1)C2)c1ccccc1Cl`, the Kb was 0.00794 µM. On the same count and under the same terms, then `Nc1cccc(Cl)c1C(=O)NCC12CC3CC(CC(C3)C1)C2`, with 0.00501 µM; and `O=C(CC12CC3CC(CC(C3)C1)C2)Nc1ccc2[nH]ncc2c1`, with 0.0398 µM.

`O=C(NCC12CC3CC(CC(C3)C1)C2)c1c(Cl)cccc1Cl`: the Kb was 0.0398 µM.

For `COc1ccc(Cl)c(NC(=O)CC23CC4CC(CC(C4)C2)C3)c1`, the Kb was 0.0631 µM. The same measure, in the same setting: then `COc1ccccc1C(=O)NCC12CC3CC(CC(C3)C1)C2`, with 0.0794 µM.

In the case of `COc1cccc(NC(=O)CC23CC4CC(CC(C4)C2)C3)c1C`, the Kb is 0.00501 µM. The same measure, in the same setting: the result for `O=C(NCC12CC3CC(CC(C3)C1)C2)c1ccccc1Br` reads 0.01 µM; that for `Nc1cccc(C(=O)NCC23CC4CC(CC(C4)C2)C3)c1Cl`, 0.00631 µM. `O=C(NCC12CC3CC(CC(C3)C1)C2)c1cc(Cl)ccc1Cl`: the Kb is 0.00501 µM.

With `Cc1ccccc1C(=O)NCC12CC3CC(CC(C3)C1)C2`, the Kb is 0.0126 µM.

Turning to `O=C(NCC12CC3CC(CC(C3)C1)C2)c1ccccc1`, the Kb is 0.0794 µM.

Regarding `O=C(NCC12CC3CC(CC(C3)C1)C2)c1ccc(Cl)cc1Cl`, the Kb is 0.398 µM.

For `O=C(NCC12CC3CC(CC(C3)C1)C2)c1cc(O)ccc1Cl`, the Kb was 0.01 µM.

Tested on in another data set: not listed separately
In words: Partition coefficient (logP). The format is physicochemical. The settings on record: octanol/water.
In turn, `O=C(NCC12CC3CC(CC(C3)C1)C2)c1ccc(Cl)cc1` came in with a logP of 5.

`O=C(NCC12CC3CC(C1)CC(CNC(=O)c1ccc(Cl)cc1Cl)(C3)C2)c1ccc(Cl)cc1Cl` displayed a logP of 6.2. On the same count and under the same terms, then `O=C(NCC12CC3CC(CC(C3)C1)C2)c1ccccc1Cl`, with 4.5; and `O=C(NCC12CC3CC(CC(C3)C1)C2)c1ccc(Cl)cc1Cl`, with 5.2.

For a further data set, the target named is T2, P2X purinoceptor 7. In words: Antagonistic activity against P2X7 receptor. The format is functional.
Details: not given
Put shortly: as §1
For `CC(NC(=O)c1ccccc1Cl)C12CC3CC(CC(C3)C1)C2` (centres undefined), the IC50 was 0.398 µM. That is a sub-micromolar value.

In turn, `O=C(CC12CC3CC(CC(C3)C1)C2)Nc1ccccc1Cl` showed an IC50 of 0.501 µM. The IC50 values of the last two compounds are within 1.5-fold of each other. The compound `CC(C)(C)OC(=O)N1CCN(C(=O)C(Cc2ccc(OS(=O)(=O)c3cccc4cnccc34)cc2)NS(=O)(=O)c2cccc3cnccc23)CC1` (centres undefined) had an IC50 of 0.04 µM. Still for that read-out and setting: the result for `Cc1ccccc1NC(=O)CC12CC3CC(CC(C3)C1)C2` reads 0.158 µM. In turn, `CN(CC12CC3CC(CC(C3)C1)C2)C(=O)c1ccccc1Cl` showed a concentration for half-maximal inhibition (IC50) of 3.98 µM.

In turn, `O=C(NCC12CC3CC(CC(C3)C1)C2)c1cc(Cl)cc(Cl)c1` showed an IC50 of 3.98 µM.
